According to ChEMBL document CHEMBL4130351, “Novel pyrazolopyrimidines: Synthesis, in vitro cytotoxic activity and mechanistic investigation” (Eur J Med Chem, 2017):
Blank lines part the entries; values can stand above or below the molecule they belong to.

Key:
MCF7 [1] = assay: Cytotoxicity against human MCF7 cells assessed as reduction in cell viability after 72 hrs by MTT assay; type: functional, cell-based; conditions: MCF7, 72 h
In short: (§1)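 MCF-7 and HepG2 cells in exponential growth were trypsinized and seeded at 1000–2000 cells/well, then incubated 24 h at 37 °C. Compound exposure was 72 h at 0.1, 10, 100 and 1000 μM. Cells took up 5% MTT for 2 h, and formazan was dissolved in acidified isopropanol for 30 min at room temperature. A570 was read, viability expressed as % of control, and IC50 obtained by curve fitting.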

HepG2 [2] = assay: Cytotoxicity against human HepG2 cells assessed as reduction in cell viability after 72 hrs by MTT assay; type: functional, cell-based; conditions: HepG2, 72 h; in short: as §1
[3] = target: Cyclin-dependent kinase 2 (Homo sapiens) (UniProt P24941); assay: Inhibition of CDK2 (unknown origin) at 0.1 uM by CDKN2A antibody-based spectrophotometry
In short: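 Sandwich enzyme immunoassay using a plate pre-coated with CDKN2A-specific antibody. Detection used a biotinylated anti-CDKN2A antibody, then avidin-HRP and substrate; the reaction was stopped and read at 450 nm. Compound levels tested were 0.004, 0.02, 0.1, 0.4 and 0.5 ug/mL, reported as % inhibition. IC50 was derived by Boltzmann sigmoidal nonlinear regression.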

HepG2 [4] = assay: Cell cycle arrest in human HepG2 cells assessed as accumulation at G0/G1 phase at 0.4 uM after 24 hrs by propidium iodide staining-based flow cytometry (reference value: 73.11%); type: functional
[5] = target: Cyclin-dependent kinase 2 (Homo sapiens) (UniProt P24941); assay: Inhibition of CDK2 (unknown origin) at 0.5 uM by CDKN2A antibody-based spectrophotometry
HepG2 [6] = assay: Induction of apoptosis in human HepG2 cells assessed as viable cells at 0.4 uM after 24 hrs by Annexin V/propidium iodide double staining-based flow cytometry (reference value: 99.16 %); type: functional; conditions: HepG2, 24 h, read-out: Activity
In short: (§2)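 MCF-7 exposed at 1.4 μM or HepG2 at 0.4 μM for 24 or 48 h. Cells were collected in PBS, fixed in ice-cold 70% ethanol, washed, then resuspended in PI staining solution containing 0.1 mg/mL RNase plus PE-Annexin V. Staining was 10 min in the dark at 37 °C, followed by FACSCalibur flow cytometry.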

[7] = target: Cyclin-dependent kinase inhibitor 1 (Homo sapiens) (UniProt P38936); assay: Activation of human P21cip1 at 0.40 uM using TMB as substrate by ELISA (reference value: 0%)
Sequence of Cyclin-dependent kinase inhibitor 1 (Homo sapiens) (P38936 whole entry): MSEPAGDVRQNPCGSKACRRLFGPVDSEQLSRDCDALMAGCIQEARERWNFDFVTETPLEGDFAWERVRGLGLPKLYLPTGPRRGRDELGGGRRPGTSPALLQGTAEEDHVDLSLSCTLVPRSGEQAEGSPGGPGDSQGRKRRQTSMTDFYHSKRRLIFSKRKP
In short: (§3)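 Sandwich ELISAs on treated cells for p21Cip1 and p27Kip1: antibody-coated wells, detecting antibody, then HRP conjugate, with incubation and washing between steps. TMB substrate, reaction stopped, absorbance read at 450 nm. Output is residual concentration in pg/mL, expressed as % activation over untreated control.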

[8] = target: Cyclin-dependent kinase 2 (Homo sapiens) (UniProt P24941); assay: Inhibition of CDK2 (unknown origin) at 0.4 uM by CDKN2A antibody-based spectrophotometry
HepG2 [9] = assay: Cell cycle arrest in human HepG2 cells assessed as accumulation at G2/M phase at 0.4 uM after 24 hrs by propidium iodide staining-based flow cytometry (reference value: 4.36%); type: functional
HepG2 [10] = assay: Induction of apoptosis in human HepG2 cells assessed as late apoptotic cells at 0.4 uM after 48 hrs by Annexin V/propidium iodide double staining-based flow cytometry (reference value: 0.14 %); type: functional; in short: as §2
HepG2 [11] = assay: Induction of apoptosis in human HepG2 cells assessed as viable cells at 0.4 uM after 48 hrs by Annexin V/propidium iodide double staining-based flow cytometry (reference value: 99.16 %); type: functional; conditions: HepG2, 48 h, read-out: Activity; in short: as §2
HepG2 [12] = assay: Induction of apoptosis in human HepG2 cells assessed as early apoptotic cells at 0.4 uM after 48 hrs by Annexin V/propidium iodide double staining-based flow cytometry (reference value: 0.61 %); type: functional; in short: as §2
HepG2 [13] = assay: Induction of apoptosis in human HepG2 cells at 0.4 uM after 48 hrs by Annexin V/propidium iodide double staining-based flow cytometry (reference value: 0.84%); type: functional; in short: as §2
HepG2 [14] = assay: Induction of apoptosis in human HepG2 cells assessed as necrotic cells at 0.4 uM after 24 hrs by Annexin V/propidium iodide double staining-based flow cytometry (reference value: 0.09 %); type: functional; in short: as §2
HepG2 [15] = assay: Induction of apoptosis in human HepG2 cells at 0.4 uM after 24 hrs by Annexin V/propidium iodide double staining-based flow cytometry (reference value: 0.84%); type: functional; in short: as §2
HepG2 [16] = assay: Cell cycle arrest in human HepG2 cells assessed as accumulation at S phase at 0.4 uM after 48 hrs by propidium iodide staining-based flow cytometry (reference value: 21.69%); type: functional
[17] = target: Cyclin-dependent kinase 2 (Homo sapiens) (UniProt P24941); assay: Inhibition of CDK2 (unknown origin) at 0.004 uM by CDKN2A antibody-based spectrophotometry
HepG2 [18] = assay: Cell cycle arrest in human HepG2 cells assessed as accumulation at G0/G1 phase at 0.4 uM after 48 hrs by propidium iodide staining-based flow cytometry (reference value: 73.11%); type: functional
HepG2 [19] = assay: Cell cycle arrest in human HepG2 cells assessed as accumulation at S phase at 0.4 uM after 24 hrs by propidium iodide staining-based flow cytometry (reference value: 21.69%); type: functional
[20] = target: Cyclin-dependent kinase inhibitor 1B (Homo sapiens) (UniProt P46527); assay: Activation of human P27kip1 at 0.40 uM using TMB as substrate by ELISA (reference value: 0%); in short: as §3
Sequence of Cyclin-dependent kinase inhibitor 1B (Homo sapiens) (P46527 whole entry): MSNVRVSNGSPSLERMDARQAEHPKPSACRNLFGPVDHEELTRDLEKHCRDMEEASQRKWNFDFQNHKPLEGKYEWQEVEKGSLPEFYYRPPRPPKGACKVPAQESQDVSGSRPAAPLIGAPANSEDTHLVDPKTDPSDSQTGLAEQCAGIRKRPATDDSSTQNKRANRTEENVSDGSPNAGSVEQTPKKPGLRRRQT

HepG2 [21] = assay: Induction of apoptosis in human HepG2 cells assessed as necrotic cells at 0.4 uM after 48 hrs by Annexin V/propidium iodide double staining-based flow cytometry (reference value: 0.09 %); type: functional; in short: as §2
HepG2 [22] = assay: Cell cycle arrest in human HepG2 cells assessed as accumulation at G2/M phase at 0.4 uM after 48 hrs by propidium iodide staining-based flow cytometry (reference value: 4.36%); type: functional
[23] = target: Cyclin-dependent kinase 2 (Homo sapiens) (UniProt P24941); assay: Inhibition of CDK2 (unknown origin) at 0.02 uM by CDKN2A antibody-based spectrophotometry
HepG2 [24] = assay: Induction of apoptosis in human HepG2 cells assessed as late apoptotic cells at 0.4 uM after 24 hrs by Annexin V/propidium iodide double staining-based flow cytometry (reference value: 0.14 %); type: functional; in short: as §2
HepG2 [25] = assay: Induction of apoptosis in human HepG2 cells assessed as caspase-3 activation at 0.4 uM after 10 mins by ELISA relative to control; type: functional
In short: (§4)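 MCF-7 treated at 1.4 μM or HepG2 at 0.4 μM. Cells were trypsinized, rinsed in PBS, pelleted (105–106 cells) and resuspended in 1 mL PBS. Lysis was by three freeze/thaw cycles, followed by a 1500×g spin for 10 min at 2–8 °C. Active caspase-3 (cleaved at Asp175/Ser176) in the lysate was quantified by sandwich ELISA with an anti-rabbit HRP step, read at 450 nm, in pg/mL against control.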

HepG2 [26] = assay: Induction of apoptosis in human HepG2 cells assessed as early apoptotic cells at 0.4 uM after 24 hrs by Annexin V/propidium iodide double staining-based flow cytometry (reference value: 0.61 %); type: functional; in short: as §2
MCF7 [27] = assay: Induction of apoptosis in human MCF7 cells assessed as necrotic cells at 1.4 uM after 24 hrs by Annexin V/propidium iodide double staining-based flow cytometry (reference value: 0.05 %); type: functional; in short: as §2
MCF7 [28] = assay: Cell cycle arrest in human MCF7 cells assessed as accumulation at G0/G1 phase at 1.4 uM after 24 hrs by propidium iodide staining-based flow cytometry (reference value: 71.70%); type: functional
MCF7 [29] = assay: Induction of apoptosis in human MCF7 cells assessed as necrotic cells at 1.4 uM after 48 hrs by Annexin V/propidium iodide double staining-based flow cytometry (reference value: 0.05 %); type: functional; in short: as §2
MCF7 [30] = assay: Cell cycle arrest in human MCF7 cells assessed as accumulation at G0/G1 phase at 1.4 uM after 48 hrs by propidium iodide staining-based flow cytometry (reference value: 71.70%); type: functional
MCF7 [31] = assay: Cell cycle arrest in human MCF7 cells assessed as accumulation at S phase at 1.4 uM after 48 hrs by propidium iodide staining-based flow cytometry (reference value: 22.45%); type: functional
MCF7 [32] = assay: Induction of apoptosis in human MCF7 cells at 1.4 uM after 48 hrs by Annexin V/propidium iodide double staining-based flow cytometry (reference value: 0.62%); type: functional; in short: as §2
MCF7 [33] = assay: Induction of apoptosis in human MCF7 cells at 1.4 uM after 24 hrs by Annexin V/propidium iodide double staining-based flow cytometry (reference value: 0.62%); type: functional; in short: as §2
MCF7 [34] = assay: Cell cycle arrest in human MCF7 cells assessed as accumulation at S phase at 1.4 uM after 24 hrs by propidium iodide staining-based flow cytometry (reference value: 22.45%); type: functional
MCF7 [35] = assay: Induction of apoptosis in human MCF7 cells assessed as viable cells at 1.4 uM after 48 hrs by Annexin V/propidium iodide double staining-based flow cytometry (reference value: 99.38 %); type: functional; conditions: MCF7, 48 h, read-out: Activity; in short: as §2
MCF7 [36] = assay: Induction of apoptosis in human MCF7 cells assessed as viable cells at 1.4 uM after 24 hrs by Annexin V/propidium iodide double staining-based flow cytometry (reference value: 99.38 %); type: functional; conditions: MCF7, 24 h, read-out: Activity; in short: as §2
MCF7 [37] = assay: Induction of apoptosis in human MCF7 cells assessed as caspase-3 activation at 1.4 uM after 10 mins by ELISA relative to control; type: functional; in short: as §4
MCF7 [38] = assay: Cell cycle arrest in human MCF7 cells assessed as accumulation at G2/M phase at 1.4 uM after 48 hrs by propidium iodide staining-based flow cytometry (reference value: 5.23%); type: functional
MCF7 [39] = assay: Induction of apoptosis in human MCF7 cells assessed as early apoptotic cells at 1.4 uM after 48 hrs by Annexin V/propidium iodide double staining-based flow cytometry (reference value: 0.39 %); type: functional; in short: as §2
MCF7 [40] = assay: Induction of apoptosis in human MCF7 cells assessed as early apoptotic cells at 1.4 uM after 24 hrs by Annexin V/propidium iodide double staining-based flow cytometry (reference value: 0.39 %); type: functional; in short: as §2
MCF7 [41] = assay: Induction of apoptosis in human MCF7 cells assessed as late apoptotic cells at 1.4 uM after 24 hrs by Annexin V/propidium iodide double staining-based flow cytometry (reference value: 0.18 %); type: functional; in short: as §2
MCF7 [42] = assay: Cell cycle arrest in human MCF7 cells assessed as accumulation at G2/M phase at 1.4 uM after 24 hrs by propidium iodide staining-based flow cytometry (reference value: 5.23%); type: functional
MCF7 [43] = assay: Induction of apoptosis in human MCF7 cells assessed as late apoptotic cells at 1.4 uM after 48 hrs by Annexin V/propidium iodide double staining-based flow cytometry (reference value: 0.18 %); type: functional; in short: as §2

Compound: COc1ccc(-c2nc3c(cnn3-c3ccc(S(N)(=O)=O)cc3)c(=O)[nH]2)cc1OC
IC50 (MCF7 [1]): > 100 µM | IC50 (HepG2 [2]): > 100 µM

Compound: Nc1ncnc2c1cnn2-c1ccc(S(N)(=O)=O)cc1
IC50 (MCF7 [1]): 40.7 µM | IC50 (HepG2 [2]): 95.5 µM

inhibition [3]: 53.1% | inhibition [5]: 81.8% | Activity [7]: 10.1% | inhibition [8]: 68.8% | inhibition [17]: 12.6% | Activity [20]: 8.5% | inhibition [23]: 39%
Compound: N=c1[nH]c(=O)[nH]c2c1cnn2-c1ccc(S(N)(=O)=O)cc1
Activity (HepG2 [4]): 36.55% | viability at 0.4 µM (HepG2 [6]): 86.3% | Activity (HepG2 [9]): 23.78% | Activity (HepG2 [10]): 5.92% | viability at 0.4 µM (HepG2 [11]): 83.3% | Activity (HepG2 [12]): 9.76% | Activity (HepG2 [13]): 16.71% | Activity (HepG2 [14]): 1.29% | Activity (HepG2 [15]): 13.92% | Activity (HepG2 [16]): 24.67% | IC50 (MCF7 [1]): > 100 µM | Activity (HepG2 [18]): 9.62% | Activity (HepG2 [19]): 25.66% | Activity (HepG2 [21]): 1.03% | Activity (HepG2 [22]): 48.91% | IC50 (HepG2 [2]): 0.4 µM | Activity (HepG2 [24]): 4.79% | fold change (FC) (HepG2 [25]): 36 | Activity (HepG2 [26]): 7.64%

Compound: COc1ccc(-c2nc3c(cnn3-c3ccc(S(N)(=O)=O)cc3)c(=O)[nH]2)cc1
Activity (MCF7 [27]): 0.41% | Activity (MCF7 [28]): 64.7% | Activity (MCF7 [29]): 1.48% | Activity (MCF7 [30]): 72.3% | Activity (MCF7 [31]): 16.09% | Activity (MCF7 [32]): 11.61% | Activity (MCF7 [33]): 7.38% | Activity (MCF7 [34]): 27.92% | viability at 1.4 µM (MCF7 [35]): 88.4% | viability at 1.4 µM (MCF7 [36]): 72.6% | fold change (FC) (MCF7 [37]): 32 | IC50 (MCF7 [1]): 1.4 µM | Activity (MCF7 [38]): 0% | Activity (MCF7 [39]): 6.49% | Activity (MCF7 [40]): 4.39% | Activity (MCF7 [41]): 2.58% | Activity (MCF7 [42]): 0% | Activity (MCF7 [43]): 3.64% | IC50 (HepG2 [2]): > 100 µM

Compound: COc1cccc2c1C(=O)c1c(O)c3c(c(O)c1C2=O)C[C@@](O)(C(=O)CO)C[C@@H]3O[C@H]1C[C@H](N)[C@H](O)[C@H](C)O1 [DOXORUBICIN]
IC50 (MCF7 [1]): 1.02 µM | IC50 (HepG2 [2]): 0.9 µM

Compound: NS(=O)(=O)c1ccc(-n2ncc3c(=O)[nH]c(-c4ccc(Br)cc4)nc32)cc1
IC50 (MCF7 [1]): 14.5 µM | IC50 (HepG2 [2]): 42.6 µM
